The record followed here is ChEMBL document CHEMBL4011621, “A Novel Series of Highly Potent Small Molecule Inhibitors of Rhinovirus Replication” (J Med Chem, 2017).

pEC50: −log10 of the molar value. Bounds are passed on as bounds.

Test system in one data set: not listed separately
As to the kind of experiment: Cytotoxicity against human H1HeLa cells assessed as decrease in cell viability after 3 days by MTT assay. The format is cell-based, H1-HeLa.
Settings: not given
What is called CC50 is the concentration at which the toxic effect on the cells reaches its halfway point. Consider `CCOC(=O)c1cc2ccc(Oc3ccnc(C(=O)NC)c3)c(Cl)c2s1`, for which the cytotoxic concentration (CC50) at 72 h was above 100000 nM.
The same measure, in the same setting: for `CCOC(=O)c1ccc2ccc(Oc3ccnc(C(=O)NC)c3)cc2c1` the value was 20800 nM.
Same read-out and setting: the value for `CCCOC(=O)c1sc2cc(Oc3ccnc(C(=O)NC)c3)ccc2c1C` was 37400 nM.
For the molecule `CCOC(=O)c1sc2cc(Oc3ccnc(C(=O)NC)c3)ccc2c1CC`, the CC50 at 72 h came to 35200 nM.
On to `CNC(=O)c1cc(Oc2ccc3ccc(C(=O)OC(C)C)cc3c2)ccn1`, for which the CC50 at 72 h came to 13800 nM.
As for `CNC(=O)c1cc(Oc2ccc3c(C)c(C(=O)OCC(C)C)sc3c2)ccn1`, the CC50 at 72 h is 36600 nM.
Consider `CCOC(=O)c1sc2cc(Oc3ccnc(C(=O)NC)c3)ccc2c1C`, for which the CC50 at 72 h worked out at 50900 nM.
Still for that read-out and setting: the value for `CCOC(=O)c1cc2ccc(Oc3ccnc(C(=O)NC)c3)cc2s1` was above 100000 nM.

Test system in another data set: not listed separately
Put plainly: Selectivity index, ratio of CC50 for human H1HeLa cells to EC50 for Human rhinovirus A21 infected in human H1HeLa cells. The format is toxicity, cell-based. Particulars: read-out: Ratio CC50/EC50. Put shortly: (§1)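 H1HeLa cells plated 2 d ahead; virus plus compound (equal volumes) incubated 33 °C, 3 d, CO2. MTT 1 h at 37 °C, A540/A690. Survival scaled between uninfected untreated (100%) and virus-only (0%) wells to give EC50. CC50 = 50% cell death by MTT in H1HeLa. SI = CC50/EC50; at least three independent experiments.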
`CCOC(=O)c1cc2ccc(Oc3ccnc(C(=O)NC)c3)c(Cl)c2s1`: the selectivity ratio was above 13.
As for `CCOC(=O)c1ccc2ccc(Oc3ccnc(C(=O)NC)c3)cc2c1`, the selectivity ratio worked out at 77.
On to `CCCOC(=O)c1sc2cc(Oc3ccnc(C(=O)NC)c3)ccc2c1C`, for which the selectivity ratio is 110.
As to `CCOC(=O)c1sc2cc(Oc3ccnc(C(=O)NC)c3)ccc2c1CC`, the selectivity ratio turned out to be 170.
Turning to `CNC(=O)c1cc(Oc2ccc3ccc(C(=O)OC(C)C)cc3c2)ccn1`, the selectivity ratio was 29.
As to `CNC(=O)c1cc(Oc2ccc3c(C)c(C(=O)OCC(C)C)sc3c2)ccn1`, the selectivity ratio is 24.
The same measure, in the same setting: for `CCOC(=O)c1sc2cc(Oc3ccnc(C(=O)NC)c3)ccc2c1C` the value was 180; for `CCOC(=O)c1cc2ccc(Oc3ccnc(C(=O)NC)c3)cc2s1`, above 77.

Test system in the next data set: not listed separately
Put plainly: Cytotoxicity aganist human HeLa cells assessed as decrease in cell viability after 2 days by MTT assay. It counts as cell-based.
Settings: not given
(In general: Tetrazolium dyes change colour on reduction, which living cells bring about.)
Regarding `CCOC(=O)c1cc2ccc(Oc3ccnc(C(=O)NC)c3)c(Cl)c2s1`, the CC50 at 48 h is above 100000 nM.
Still for that read-out and setting: for `CCOC(=O)c1ccc2ccc(Oc3ccnc(C(=O)NC)c3)cc2c1` the value was 13200 nM; for `CCCOC(=O)c1sc2cc(Oc3ccnc(C(=O)NC)c3)ccc2c1C`, 57100 nM; for `CCOC(=O)c1sc2cc(Oc3ccnc(C(=O)NC)c3)ccc2c1CC`, 16700 nM.
Take `CNC(=O)c1cc(Oc2ccc3ccc(C(=O)OC(C)C)cc3c2)ccn1`: the CC50 at 48 h turned out to be 8700 nM.
Take `CNC(=O)c1cc(Oc2ccc3c(C)c(C(=O)OCC(C)C)sc3c2)ccn1`: the CC50 at 48 h is 28200 nM.
Regarding `CCOC(=O)c1sc2cc(Oc3ccnc(C(=O)NC)c3)ccc2c1C`, the CC50 at 48 h was above 100000 nM.
On the same count and under the same terms, the value for `CCOC(=O)c1cc2ccc(Oc3ccnc(C(=O)NC)c3)cc2s1` was above 100000 nM.

Test system in a further data set: not listed separately
Put plainly: Selectivity index, ratio of CC50 for human HeLa cells to EC50 for human poliovirus 3 infected in human HeLa cells. Particulars: read-out: Ratio CC50/EC50. The format is toxicity, cell-based. Put shortly:
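SI = CC50/EC50 in HeLa cells. CC50 = 50% cell death by MTT. EC50 = 50% inhibition of PV3 CPE by MTT after 2 d at 37 °C, survival scaled to uninfected (100%) and virus-only (0%) wells. At least three independent experiments.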
For the molecule `CCOC(=O)c1cc2ccc(Oc3ccnc(C(=O)NC)c3)c(Cl)c2s1`, the selectivity ratio is above 1.7.
Same read-out and setting: for `CCOC(=O)c1ccc2ccc(Oc3ccnc(C(=O)NC)c3)cc2c1` the value was 1400.
Take `CCCOC(=O)c1sc2cc(Oc3ccnc(C(=O)NC)c3)ccc2c1C`: the selectivity ratio turned out to be 80.
In the case of `CNC(=O)c1cc(Oc2ccc3ccc(C(=O)OC(C)C)cc3c2)ccn1`, the selectivity ratio was 870.
With `CNC(=O)c1cc(Oc2ccc3c(C)c(C(=O)OCC(C)C)sc3c2)ccn1`, the selectivity ratio is 14.
Take `CCOC(=O)c1sc2cc(Oc3ccnc(C(=O)NC)c3)ccc2c1C`: the selectivity ratio was above 1100.
For the molecule `CCOC(=O)c1cc2ccc(Oc3ccnc(C(=O)NC)c3)cc2s1`, the selectivity ratio is above 1.6.

The test system of another data set is rhinovirus A21. Put plainly: Antiviral activity against Human rhinovirus A21 infected in human H1HeLa cells assessed as protection against virus induced cytopathic effect after 3 days by MTT assay. Particulars: Rhinovirus A, H1-HeLa, 72 h. It counts as functional, cell-based. Put shortly: (§2)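 CPE-reduction assay in H1HeLa cells plated 2 d before. Equal volumes of virus and compound were added and held at 33 °C for 3 d under CO2. Supernatant was removed, then MTT was added for 1 h at 37 °C. Formazan was dissolved and read at 540 nm against a 690 nm reference. Survival was scaled between uninfected untreated wells (100%) and virus-only wells (0%); mean ± SD, three experiments.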
What is called pEC50 is the EC50 on a negative log10 scale, so that one unit is a factor of ten. With `CCOC(=O)c1cc2ccc(Oc3ccnc(C(=O)NC)c3)c(Cl)c2s1`, the pEC50 was 5.11.
For the molecule `CCOC(=O)c1ccc2ccc(Oc3ccnc(C(=O)NC)c3)cc2c1`, the pEC50 was 6.57.
The same measure, in the same setting: for `CCCOC(=O)c1sc2cc(Oc3ccnc(C(=O)NC)c3)ccc2c1C` the value was 6.48; for `CCOC(=O)c1sc2cc(Oc3ccnc(C(=O)NC)c3)ccc2c1CC`, 6.68.
`CNC(=O)c1cc(Oc2ccc3ccc(C(=O)OC(C)C)cc3c2)ccn1`: the pEC50 is 6.32.
Consider `CNC(=O)c1cc(Oc2ccc3c(C)c(C(=O)OCC(C)C)sc3c2)ccn1`, for which the pEC50 is 5.82.
On to `CCOC(=O)c1sc2cc(Oc3ccnc(C(=O)NC)c3)ccc2c1C`, for which the pEC50 is 6.54.
On to `CCOC(=O)c1cc2ccc(Oc3ccnc(C(=O)NC)c3)cc2s1`, for which the pEC50 is 5.89 to 5.92.

For another data set, the system named is rhinovirus B14. Put plainly: Antiviral activity against Human rhinovirus B14 infected in human H1HeLa cells assessed as protection against virus induced cytopathic effect after 3 days by MTT assay. The format is functional, cell-based. Particulars: Rhinovirus B, H1-HeLa, 72 h. In general terms: Protection from cytopathic effect is a common read-out in antiviral testing.
Consider `CCOC(=O)c1cc2ccc(Oc3ccnc(C(=O)NC)c3)c(Cl)c2s1`, for which the pEC50 is 4.91.
`CCOC(=O)c1ccc2ccc(Oc3ccnc(C(=O)NC)c3)cc2c1`: the pEC50 is 5.68.
The same measure, in the same setting: the value for `CCCOC(=O)c1sc2cc(Oc3ccnc(C(=O)NC)c3)ccc2c1C` was 5.54; that for `CCOC(=O)c1sc2cc(Oc3ccnc(C(=O)NC)c3)ccc2c1CC` was 4.87; that for `CNC(=O)c1cc(Oc2ccc3ccc(C(=O)OC(C)C)cc3c2)ccn1` was 5.74.
On to `CNC(=O)c1cc(Oc2ccc3c(C)c(C(=O)OCC(C)C)sc3c2)ccn1`, for which the pEC50 is 5.00.
With `CCOC(=O)c1sc2cc(Oc3ccnc(C(=O)NC)c3)ccc2c1C`, the pEC50 was 5.77.
As for `CCOC(=O)c1cc2ccc(Oc3ccnc(C(=O)NC)c3)cc2s1`, the pEC50 was 4.23 to 4.61.

In the next data set the test system is Poliovirus 3. As to the kind of experiment: Antiviral activity against Human poliovirus 3 infected in human HeLa cells assessed as protection against virus induced cytopathic effect after 2 days by MTT assay. The format is functional, cell-based. The note with it: Enterovirus C, 48 h. Put shortly:
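HeLa cells; MTT-based CPE reduction. Virus and compound added in equal volumes, incubated 37 °C for 2 d in CO2. Supernatant removed, MTT 1 h at 37 °C, formazan dissolved, absorbance 540 nm (690 nm reference). Uninfected untreated wells = 100% survival, virus-only = 0%. EC50 = 50% inhibition; means ± SD, three experiments.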
For the molecule `CCOC(=O)c1cc2ccc(Oc3ccnc(C(=O)NC)c3)c(Cl)c2s1`, the pEC50 is 4.23.
On to `CCOC(=O)c1ccc2ccc(Oc3ccnc(C(=O)NC)c3)cc2c1`, for which the pEC50 was 8.02.
In the case of `CCCOC(=O)c1sc2cc(Oc3ccnc(C(=O)NC)c3)ccc2c1C`, the pEC50 was 6.15.
`CCOC(=O)c1sc2cc(Oc3ccnc(C(=O)NC)c3)ccc2c1CC`: the pEC50 is below 4.78.
The same measure, in the same setting: the value for `CNC(=O)c1cc(Oc2ccc3ccc(C(=O)OC(C)C)cc3c2)ccn1` was 8.00; that for `CNC(=O)c1cc(Oc2ccc3c(C)c(C(=O)OCC(C)C)sc3c2)ccn1` was 5.70; that for `CCOC(=O)c1sc2cc(Oc3ccnc(C(=O)NC)c3)ccc2c1C` was 7.03.
Turning to `CCOC(=O)c1cc2ccc(Oc3ccnc(C(=O)NC)c3)cc2s1`, the negative logarithm of the EC50 (pEC50) was 4.19.

Test system in a further data set: not listed separately
Put plainly: Selectivity index, ratio of CC50 for human H1HeLa cells to EC50 for Human rhinovirus B14 infected in human H1HeLa cells. The format is toxicity, cell-based. The note with it: read-out: Ratio CC50/EC50. Put shortly: as §1
For `CCOC(=O)c1cc2ccc(Oc3ccnc(C(=O)NC)c3)c(Cl)c2s1`, the selectivity ratio was above 8.1.
On to `CCOC(=O)c1ccc2ccc(Oc3ccnc(C(=O)NC)c3)cc2c1`, for which the selectivity ratio stood at 9.9.
As to `CCCOC(=O)c1sc2cc(Oc3ccnc(C(=O)NC)c3)ccc2c1C`, the selectivity ratio was 13.
Same read-out and setting: the value for `CCOC(=O)c1sc2cc(Oc3ccnc(C(=O)NC)c3)ccc2c1CC` was 2.6; that for `CNC(=O)c1cc(Oc2ccc3ccc(C(=O)OC(C)C)cc3c2)ccn1` was 7.7.
Same read-out and setting: the value for `CNC(=O)c1cc(Oc2ccc3c(C)c(C(=O)OCC(C)C)sc3c2)ccn1` was 3.6; that for `CCOC(=O)c1sc2cc(Oc3ccnc(C(=O)NC)c3)ccc2c1C` was 30; that for `CCOC(=O)c1cc2ccc(Oc3ccnc(C(=O)NC)c3)cc2s1` was above 1.7.

Test system in the next data set: not listed separately
Put plainly: Antiviral activity against Human rhinovirus A71 infected in human H1HeLa cells assessed as protection against virus induced cytopathic effect after 3 days by MTT assay. The format is functional, cell-based. Particulars: Rhinovirus A, H1-HeLa, 72 h. Put shortly:
as §2
`CCOC(=O)c1cc2ccc(Oc3ccnc(C(=O)NC)c3)c(Cl)c2s1`: the pEC50 was 6.70.
On to `CCOC(=O)c1ccc2ccc(Oc3ccnc(C(=O)NC)c3)cc2c1`, for which the pEC50 is 7.32.
For the molecule `CCCOC(=O)c1sc2cc(Oc3ccnc(C(=O)NC)c3)ccc2c1C`, the pEC50 was 7.19.
As for `CCOC(=O)c1sc2cc(Oc3ccnc(C(=O)NC)c3)ccc2c1CC`, the pEC50 is 5.89.
`CNC(=O)c1cc(Oc2ccc3ccc(C(=O)OC(C)C)cc3c2)ccn1`: the pEC50 is 7.72.
With `CNC(=O)c1cc(Oc2ccc3c(C)c(C(=O)OCC(C)C)sc3c2)ccn1`, the pEC50 was 6.42.
Turning to `CCOC(=O)c1sc2cc(Oc3ccnc(C(=O)NC)c3)ccc2c1C`, the pEC50 was 6.47.
Consider `CCOC(=O)c1cc2ccc(Oc3ccnc(C(=O)NC)c3)cc2s1`, for which the pEC50 was 7.72.

Test system in a further data set: not listed separately
As to the kind of experiment: Cytotoxicity against human HeLa Rh cells assessed as decrease in cell viability after 3 days by MTT assay. The format is cell-based.
Settings: not given
For `CCOc1noc2cc(OCCC3CCN(c4ccc(C)nn4)CC3)ccc12` [VAPENDAVIR], the CC50 at 72 h was 721000 nM.

Test system in another data set: not listed separately
Put plainly: Selectivity index, ratio of CC50 for human H1HeLa cells to EC50 for Human rhinovirus A71 infected in human H1HeLa cells. It counts as toxicity, cell-based. The note with it: read-out: Ratio CC50/EC50. Put shortly: as §1
For the molecule `CCOC(=O)c1cc2ccc(Oc3ccnc(C(=O)NC)c3)c(Cl)c2s1`, the selectivity ratio is above 500.
In the case of `CCOC(=O)c1ccc2ccc(Oc3ccnc(C(=O)NC)c3)cc2c1`, the selectivity ratio turned out to be 430.
The same measure, in the same setting: the value for `CCCOC(=O)c1sc2cc(Oc3ccnc(C(=O)NC)c3)ccc2c1C` was 580; that for `CCOC(=O)c1sc2cc(Oc3ccnc(C(=O)NC)c3)ccc2c1CC` was 27.
Regarding `CNC(=O)c1cc(Oc2ccc3ccc(C(=O)OC(C)C)cc3c2)ccn1`, the selectivity ratio turned out to be 730.
As for `CNC(=O)c1cc(Oc2ccc3c(C)c(C(=O)OCC(C)C)sc3c2)ccn1`, the selectivity ratio was found to be 96.
Consider `CCOC(=O)c1sc2cc(Oc3ccnc(C(=O)NC)c3)ccc2c1C`, for which the selectivity ratio was determined as 150.
Still for that read-out and setting: the value for `CCOC(=O)c1cc2ccc(Oc3ccnc(C(=O)NC)c3)cc2s1` was above 5300.
